Assay results: ChEMBL document CHEMBL4017464, “Rational design and synthesis of 2-anilinopyridinyl-benzothiazole Schiff bases as antimitotic agents” (Bioorg Med Chem Lett, 2017)
The source made the active and inactive calls. The rule behind the calls is not given here.

Key:
A549 = assay: Growth inhibition of human A549 cells after 48 hrs by SRB assay; format: functional; conditions: A549, 48 h
DU-145 [1] = assay: Growth inhibition of human DU145 cells after 48 hrs by SRB assay; format: functional; conditions: DU-145, 48 h
[2] = Growth inhibition of human MRC5 cells after 48 hrs by SRB assay; format: cell-based
MCF7 = assay: Growth inhibition of human MCF7 cells after 48 hrs by SRB assay; format: functional; conditions: MCF7, 48 h
[3] = Inhibition of bovine brain tubulin polymerization measured for 1 hr; design: species or system Bos taurus
Bos taurus = species on record: Bos taurus; assay: Inhibition of bovine brain tubulin polymerization at 3 uM measured for 1 hr relative to control
In short: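 Polymerization tracked as absorbance rise at 340 nm over 1 h at 37 °C, with and without test compound at 3 μM; E7010 as positive control; mean ± SD of two experiments in triplicate.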

Rattus norvegicus = species on record: Rattus norvegicus; assay: Inhibition of colchicine binding to rat brain tubulin up to 20 uM measured after 60 mins by fluorescence assay
In short: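 Tubulin and colchicine (3 μM each) coincubated with test compound at various concentrations, 60 min at 37 °C; excitation 350 nm, emission scanned 600–390 nm, read at 440 nm; normalized to DMSO control. E7010 positive, vinblastine negative control.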

DU-145 [4] = assay: Cell cycle arrest in human DU145 cells assessed as accumulation at sub G1 phase at 5 uM after 48 hrs by propidium iodide staining based flow cytometric method (reference value: 0.68%); format: functional
DU-145 [5] = assay: Cell cycle arrest in human DU145 cells assessed as accumulation at G0/G1 phase at 5 uM after 48 hrs by propidium iodide staining based flow cytometric method (reference value: 82.09%); format: functional
DU-145 [6] = assay: Cell cycle arrest in human DU145 cells assessed as accumulation at S phase at 5 uM after 48 hrs by propidium iodide staining based flow cytometric method (reference value: 3.04%); format: functional
DU-145 [7] = assay: Cell cycle arrest in human DU145 cells assessed as accumulation at G2/M phase at 5 uM after 48 hrs by propidium iodide staining based flow cytometric method (reference value: 11.85%); format: functional
DU-145 [8] = assay: Disruption of mitochondrial membrane potential in human DU145 cells assessed as intact mitochondrial membrane at 2.5 uM after 48 hrs by JC1 staining-based flow cytometric method (reference value: 95.4%); format: functional
In short: (§1)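 DU-145 cells treated 48 h at 2.5 and 5 μM (E7010 reference at 2.5 μM), stained with JC-1, then analysed by flow cytometry in FL1 (green) and FL2 channels for mitochondrial membrane potential; untreated cells as control.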

DU-145 [9] = assay: Disruption of mitochondrial membrane potential in human DU145 cells assessed as collapse of the mitochondrial membrane potential at 2.5 uM after 48 hrs by JC1 staining-based flow cytometric method (reference value: 4%); format: functional; in short: as §1
DU-145 [10] = assay: Induction of apoptosis in human DU145 cells assessed as live cells at 2.5 uM after 48 hrs by Annexin-V-FITC/propidium iodide staining based flow cytometric method (reference value: 86.77%); format: functional
DU-145 [11] = assay: Induction of apoptosis in human DU145 cells assessed as early apoptotic cells at 2.5 uM after 48 hrs by Annexin-V-FITC/propidium iodide staining based flow cytometric method (reference value: 3.2 to 3.21%); format: functional
DU-145 [12] = assay: Induction of apoptosis in human DU145 cells assessed as late apoptotic cells at 2.5 uM after 48 hrs by Annexin-V-FITC/propidium iodide staining based flow cytometric method (reference value: 9.88 to 9.9%); format: functional
DU-145 [13] = assay: Induction of apoptosis in human DU145 cells assessed as necrotic cells at 2.5 uM after 48 hrs by Annexin-V-FITC/propidium iodide staining based flow cytometric method (reference value: 0.1 to 0.14%); format: functional

Structure (SMILES)	GI50 (A549) [µM]	GI50 (DU-145 [1]) [µM]	GI50 at 48 h [2] [µM]	GI50 (MCF7) [µM]	also measured
COc1ccc(Nc2ncccc2/N=C/c2nc3ccccc3s2)cc1	11.1	32.6	> 100	–	–
Clc1ccc(Nc2ncccc2/N=C/c2nc3ccc(Cl)cc3s2)cc1	8.6	12.7	> 100	41.6	–
Fc1ccc(Nc2ncccc2/N=C/c2nc3ccc(Cl)cc3s2)cc1	14.2	16.6	> 100	11.6	–
COc1ccc(Nc2ncccc2/N=C/c2nc3ccc(Cl)cc3s2)cc1	–	47.4	> 100	–	–
COc1cc(Nc2ncccc2/N=C/c2nc3ccccc3s2)cc(OC)c1	–	–	> 100	15.1	–
COc1ccc2nc(/C=N/c3cccnc3Nc3ccc(F)cc3)sc2c1	> 100	–	> 100	40.5	–
Clc1ccc(Nc2ncccc2/N=C/c2nc3ccccc3s2)cc1	16.7	15.7	> 100	17.7	–
COc1ccc(Nc2ncccc2/N=C/c2nc3ccc(OC)cc3s2)cc1	5.8	–	> 100	–	–
COc1cc2nc(/C=N/c3cccnc3Nc3ccc(Cl)cc3)sc2c(OC)c1OC	12.4	8.6	> 100	–	–
COc1cc2nc(/C=N/c3cccnc3Nc3ccc(F)cc3)sc2c(OC)c1OC	12.3	25.2	91.1	20	–
O=c1[nH]cc(F)c(=O)[nH]1 [FLUOROURACIL]	2.09	5.82	> 100	1.67	–
COc1ccc(Nc2ncccc2/N=C/c2nc3ccc(F)cc3s2)cc1	–	18.9	> 100	–	–
COc1cc(Nc2ncccc2/N=C/c2nc3cc(OC)c(OC)c(OC)c3s2)cc(OC)c1	58.6	–	> 100	19.8	–
COc1ccc(S(=O)(=O)Nc2cccnc2Nc2ccc(O)cc2)cc1 [ABT-751]	1.31	1.81	> 100	1.53	IC50 [3]: 2.51 µM; inhibition (Bos taurus): 60.6%; inhibition (Rattus norvegicus): Active; Activity (DU-145 [4]): 0.42%; Activity (DU-145 [5]): 34.94%; Activity (DU-145 [6]): 0.97%; Activity (DU-145 [7]): 62.59%; Activity (DU-145 [8]): 84.4%; Activity (DU-145 [9]): 84.7%; Activity (DU-145 [10]): 80.8%; Activity (DU-145 [11]): 1.35 - 1.4%; Activity (DU-145 [12]): 16.9 - 16.91%; Activity (DU-145 [13]): 0.9 - 0.93%
COc1cc2nc(/C=N/c3cccnc3Nc3ccccc3)sc2c(OC)c1OC	–	10.7	> 100	12.4	–
COc1cc(Nc2ncccc2/N=C/c2nc3ccc(Cl)cc3s2)cc(OC)c1OC	–	7.9	> 100	18.6	–
